Measured values as given in ChEMBL document CHEMBL4038284, “Synthesis of novel quinoline-based 4,5-dihydro-1H-pyrazoles as potential anticancer, antifungal, antibacterial and antiprotozoal agents” (Eur J Med Chem, 2017).
In brackets after ≈: the same amount, converted by molar mass.

Experiments:
[1] = system: Klebsiella pneumoniae; experiment: Antibacterial activity against carbapenemase positive Klebsiella pneumoniae BAA 1705 after 24 hrs by resazurin dye based microdilution assay; format: functional; settings: BAA 1705, 24 h
Method in brief: (§1)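 MIC taken as the lowest concentration giving visible inhibition and/or by resazurin (1 mg/mL). Gentamicin was the control. Run in duplicate, repeated at least three times.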

[2] = system: Candida albicans; experiment: Growth inhibition of Candida albicans ATCC 10231 at 125 ug/ml incubated for 48 hrs under dark condition by broth microdilution method relative to control; format: functional; settings: ATCC 10231, 48 h, read-out: GI
Method in brief: (§2)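 CLSI M27-A3 broth microdilution in RPMI-1640, DMSO ≤1%. Inoculum 1-5 × 10^3 CFU/mL. Incubated 48 h at 30 °C, dark. % inhibition = 100 − (OD405 test − sterility control)/(OD405 growth control − sterility control), with growth and sterility control wells. Triplicate.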

[3] = system: Trypanosoma cruzi; experiment: Antitrypanosomal activity against Trypanosoma cruzi Tulahuen intracellular amastigote harboring LacZ infected in human U937 cells after 72 hrs by CPRG/Nonidet reagent based spectrophotometric method; format: functional, cell-based; settings: U-937, 72 h
Method in brief: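 U-937 cells at 2.5 × 10^5 cells/mL in RPMI-1640 with 10% serum and 0.1 µg/mL PMA were infected with β-galactosidase-transfected Tulahuen epimastigotes at 5 parasites per cell. Infected cells were exposed to 50, 12.5, 3.125 and 0.78 µg/mL for 72 h. CPRG (100 uM) and 0.1% Nonidet P-40 were added for 3 h, read at 570 nm. EC50 by Probit. Triplicate, at least two experiments; benznidazole as reference.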

[4] = system: Candida albicans; experiment: Growth inhibition of Candida albicans ATCC 10231 at 7.8 ug/ml incubated for 48 hrs under dark condition by broth microdilution method relative to control; format: functional; settings: ATCC 10231, 48 h, read-out: GI; method in brief: as §2
[5] = system: Leishmania panamensis; experiment: Antileshmanial activity against EpiR/GFP fused Leishmania panamensis MHOM/CO/87/UA140 intracellular amastigotes infected in human […] cells after 72 hrs by flow cytometric method; format: functional, cell-based; settings: MHOM/CO/87/UA140, 72 h
Method in brief: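 PMA-treated U-937 cells (3 × 10^5 cells/mL) infected with stationary-phase GFP L. panamensis promastigotes (15:1), 3 h at 34 °C, then washed. After 24 h, compounds added at 50, 12.5, 3.125 and 0.78 µg/mL for 72 h at 37 °C. EC50 by Probit; triplicate, two experiments.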

[6] = system: Neisseria gonorrhoeae; experiment: Antibacterial activity against beta lactamase positive Neisseria gonorrhoeae ATCC 31426 by oxidase test; format: functional
Method in brief: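 Agar dilution MIC on GC agar with 1% isovitalex containing increasing compound concentrations. Plates inoculated with about 1×10^4 CFU (5 µL). MIC is the lowest concentration that inhibited growth, with growth confirmed by oxidase test. Run in duplicate, repeated at least three times.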

[7] = system: Plasmodium falciparum; experiment: Antiplasmodial activity against chloroquine-sensitive Plasmodium falciparum 3D7 assessed as reduction in parasitic LDH activity after 48 hrs by Malstat reagent based […] method; format: functional; settings: 3D7, 48 h
Method in brief: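 Unsynchronized P. falciparum 3D7 at 0.5% parasitemia and 1% hematocrit in RPMI with 3% Albumax II. Exposed to 100, 25, 6.25 and 1.56 µg/mL for 48 h at 37 °C under 90% N2/5% CO2/5% O2. After three freeze-thaw cycles, LDH measured with Malstat and NBT/PES, 1 h in the dark, read at 650 nm. IC50 by Probit; triplicate, ≥2 experiments.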

[8] = system: Pseudomonas aeruginosa; experiment: Antibacterial activity against Pseudomonas aeruginosa ATCC 27853 after 24 hrs by resazurin dye based microdilution assay; format: functional; settings: ATCC 27853, 24 h; method in brief: as §1
[9] = system: Cryptococcus neoformans; experiment: Growth inhibition of Cryptococcus neoformans ATCC 32264 at 31.25 ug/ml incubated for 48 hrs under dark condition by broth microdilution method relative to control; format: functional; settings: ATCC 32264, 48 h, read-out: GI; method in brief: as §2
[10] = system: Cryptococcus neoformans; experiment: Growth inhibition of Cryptococcus neoformans ATCC 32264 at 125 ug/ml incubated for 48 hrs under dark condition by broth microdilution method relative to control; format: functional; settings: ATCC 32264, 48 h, read-out: GI; method in brief: as §2
[11] = system: Staphylococcus aureus; experiment: Antibacterial activity against vancomycin-intermediate Staphylococcus aureus after 24 hrs by resazurin dye based microdilution assay; format: functional; method in brief: as §1
[12] = system: Candida albicans; experiment: Antifungal activity against Candida albicans ATCC 10231 incubated for 48 hrs under dark condition by broth microdilution method; format: functional; settings: ATCC 10231, 48 h
Method in brief: (§3)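 CLSI M27-A3 broth microdilution in RPMI-1640, DMSO ≤1%, compounds at 250-0.98 µg/mL final. Inoculum 1-5 × 10^3 CFU/mL. Incubated 48 h at 30 °C in a moist dark chamber, read at OD405. MIC80 and MIC50 taken from % inhibition dose-response curves (mean ± SEM, triplicate). Amphotericin B was the positive control.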

[13] = system: Candida albicans; experiment: Growth inhibition of Candida albicans ATCC 10231 at 31.25 ug/ml incubated for 48 hrs under dark condition by broth microdilution method relative to control; format: functional; settings: ATCC 10231, 48 h, read-out: GI; method in brief: as §2
[14] = system: Cryptococcus neoformans; experiment: Growth inhibition of Cryptococcus neoformans ATCC 32264 at 15.62 ug/ml incubated for 48 hrs under dark condition by broth microdilution method relative to control; format: functional; settings: ATCC 32264, 48 h, read-out: GI; method in brief: as §2
[15] = system: Cryptococcus neoformans; experiment: Growth inhibition of Cryptococcus neoformans ATCC 32264 at 250 ug/ml incubated for 48 hrs under dark condition by broth microdilution method relative to control; format: functional; settings: ATCC 32264, 48 h, read-out: GI; method in brief: as §2
[16] = system: Klebsiella pneumoniae; experiment: Antibacterial activity against ESBL positive Klebsiella pneumoniae ATCC 700603 after 24 hrs by resazurin dye based microdilution assay; format: functional; settings: Klebsiella pneumoniae, 700603, 24 h; method in brief: as §1
[17] = system: Candida albicans; experiment: Growth inhibition of Candida albicans ATCC 10231 at 250 ug/ml incubated for 48 hrs under dark condition by broth microdilution method relative to control; format: functional; settings: ATCC 10231, 48 h, read-out: GI; method in brief: as §2
[18] = system: Candida albicans; experiment: Growth inhibition of Candida albicans ATCC 10231 at 3.4 ug/ml incubated for 48 hrs under dark condition by broth microdilution method relative to control; format: functional; settings: ATCC 10231, 48 h, read-out: GI
[19] = system: Staphylococcus aureus; experiment: Antibacterial activity against methicillin-sensitive Staphylococcus aureus ATCC 25923 after 24 hrs by resazurin dye based microdilution assay; format: functional; settings: ATCC 25923, 24 h; method in brief: as §1
[20] = system: Staphylococcus aureus; experiment: Antibacterial activity against methicillin-resistant Staphylococcus aureus ATCC 43300 after 24 hrs by resazurin dye based microdilution assay; format: functional; settings: ATCC 43300, 24 h
Method in brief: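 Broth microdilution in Mueller Hinton broth, inoculum 5 × 10^5 – 8 × 10^5. Compound stocks diluted in MHB with 5% DMSO and 0.1% Tween 80. Incubation 24 h at 35-37 °C. MIC is the lowest concentration with visible growth inhibition and/or by resazurin (1 mg/mL) read-out. Gentamicin as control. Run in duplicate, replicated at least three times.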

[21] = system: U-937; experiment: Cytotoxicity against human U937 cells after 72 hrs by MTT assay; format: cell-based; settings: u-937, 72 h
Method in brief: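 Exponentially growing U-937 at 1 × 10^5 cells/mL in RPMI-1640 with 10% FBS were exposed to 200, 50, 12.5 and 3.125 µg/mL for 72 h at 37 °C, 5% CO2. MTT for 3 h, stopped with isopropanol/SDS, formazan read at 570 nm, blank-corrected. LC50 by Probit from % viability against untreated cells. Triplicate, at least two independent experiments.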

[22] = system: Cryptococcus neoformans; experiment: Growth inhibition of Cryptococcus neoformans ATCC 32264 at 3.4 ug/ml incubated for 48 hrs under dark condition by broth microdilution method relative to control; format: functional; settings: ATCC 32264, 48 h, read-out: GI
[23] = system: Cryptococcus neoformans; experiment: Antifungal activity against Cryptococcus neoformans ATCC 32264 incubated for 48 hrs under dark condition by broth microdilution method; format: functional; settings: ATCC 32264, 48 h; method in brief: as §3
[24] = system: Escherichia coli; experiment: Antibacterial activity against Escherichia coli ATCC 25922 after 24 hrs by resazurin dye based microdilution assay; format: functional; settings: ATCC 25922, 24 h; method in brief: as §1
[25] = system: Candida albicans; experiment: Growth inhibition of Candida albicans ATCC 10231 at 15.62 ug/ml incubated for 48 hrs under dark condition by broth microdilution method relative to control; format: functional; settings: ATCC 10231, 48 h, read-out: GI; method in brief: as §2
[26] = system: Cryptococcus neoformans; experiment: Growth inhibition of Cryptococcus neoformans ATCC 32264 at 7.8 ug/ml incubated for 48 hrs under dark condition by broth microdilution method relative to control; format: functional; settings: ATCC 32264, 48 h, read-out: GI; method in brief: as §2
[27] = system: Candida albicans; experiment: Growth inhibition of Candida albicans ATCC 10231 at 62.5 ug/ml incubated for 48 hrs under dark condition by broth microdilution method relative to control; format: functional; settings: ATCC 10231, 48 h, read-out: GI; method in brief: as §2
[28] = system: Cryptococcus neoformans; experiment: Growth inhibition of Cryptococcus neoformans ATCC 32264 at 62.5 ug/ml incubated for 48 hrs under dark condition by broth microdilution method relative to control; format: functional; settings: ATCC 32264, 48 h, read-out: GI; method in brief: as §2

Compound	MIC [1]	inhibition of growth at 125 µg/mL [2]	EC50 [3]	inhibition of growth at 7.8 µg/mL [4]	EC50 [5]	MIC [6]	EC50 [7]	MIC [8]	inhibition of growth at 31.25 µg/mL [9]	inhibition of growth at 125 µg/mL [10]	MIC [11]	MIC50 [12]	MIC80 [12]	inhibition of growth at 31.25 µg/mL [13]	inhibition of growth at 15.62 µg/mL [14]	inhibition of growth at 250 µg/mL [15]	MIC [16]	inhibition of growth at 250 µg/mL [17]	inhibition of growth at 3.4 µg/mL [18]	MIC [19]	also measured
Clc1ccc(N2N=C(c3ccccc3)CC2c2cccc(Nc3ccnc4cc(Cl)ccc34)c2)cc1 (stereo not given)	> 1000 µg/mL	18.9%	15.1 µg/mL (≈ 29.7 µM)	4.82%	15.7 µg/mL (≈ 30.8 µM)	> 1000 µg/mL	10.3 µg/mL (≈ 20.1 µM)	> 1000 µg/mL	5.92%	46%	> 1000 µg/mL	≥ 250 µg/mL	≥ 250 µg/mL	10.5%	0%	61%	> 1000 µg/mL	26.9%	2.71%	> 1000 µg/mL	MIC [20]: > 1000 µg/mL; LC50 [21]: > 200 µg/mL; inhibition of growth at 3.4 µg/mL [22]: 0%; MIC50 [23]: 250 µg/mL (≈ 491 µM); MIC80 [23]: ≥ 250 µg/mL; MIC [24]: > 1000 µg/mL; inhibition of growth at 15.62 µg/mL [25]: 8.78%; inhibition of growth at 7.8 µg/mL [26]: 0%; inhibition of growth at 62.5 µg/mL [27]: 10.9%; inhibition of growth at 62.5 µg/mL [28]: 13.8%
CC(=O)N1N=C(c2ccc(C)cc2)CC1c1cccc(Nc2ccnc3cc(Cl)ccc23)c1 (stereo not given)	> 1000 µg/mL	46.2%	1.62 µg/mL (≈ 3.56 µM)	20.6%	1.55 µg/mL (≈ 3.41 µM)	> 1000 µg/mL	17.5 µg/mL (≈ 38.5 µM)	> 1000 µg/mL	33.7%	54.7%	> 1000 µg/mL	250 µg/mL (≈ 549 µM)	≥ 250 µg/mL	32.2%	29.6%	100%	> 1000 µg/mL	67.8%	15.9%	> 1000 µg/mL	MIC [20]: > 1000 µg/mL; LC50 [21]: 4.4 µg/mL (≈ 9.67 µM); inhibition of growth at 3.4 µg/mL [22]: 13.2%; MIC50 [23]: 125 µg/mL (≈ 275 µM); MIC80 [23]: 250 µg/mL (≈ 549 µM); MIC [24]: > 1000 µg/mL; inhibition of growth at 15.62 µg/mL [25]: 31.4%; inhibition of growth at 7.8 µg/mL [26]: 29.2%; inhibition of growth at 62.5 µg/mL [27]: 35.9%; inhibition of growth at 62.5 µg/mL [28]: 42.9%
